# Results published in ChEMBL document CHEMBL2203263, “Discovery of a 4-Azetidinyl-1-thiazoyl-cyclohexane CCR2 Antagonist as a Development Candidate” (ACS Med Chem Lett, 2012).
# Activity calls are given as the source filed them. The rule behind the calls is not given here.
# Tests used:
# [1] = system: Cavia porcellus; assay: Cardiotoxicity in anesthetized-Hartley guinea pig assessed as prolongation of corrected QT interval up to cumulative dose of 10 mg/kg, iv by electrocardiographic analysis; type: toxicity, organism-based; parameters: dose 10 mg/kg, route intravenous; conditions: in vivo
# Method in brief: (§1)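 Anesthetized guinea pigs received cumulative i.v. doses of 0.1, 0.3, 1, 3 and 10 mg/kg, each as a 5 min infusion at 0, 20, 40, 60 and 80 min. QTc was recorded at each time point as percent change from each animal's baseline. Mean ± SEM, n = 3.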
# [2] = system: Cavia porcellus; assay: Cardiotoxicity in iv dosed anesthetized-Hartley guinea pig assessed as prolongation of corrected QT interval by electrocardiographic analysis; type: toxicity, organism-based; conditions: in vivo; method in brief: as §1
# [3] = target: Voltage-gated inwardly rectifying potassium channel KCNH2 (Homo sapiens, UniProt Q12809); assay: Displacement of [3H]-astemizole from human ERG expressed in HEK293 cells after 1 hr by scintillation counting analysis; type: cell-based
# Chain of Voltage-gated inwardly rectifying potassium channel KCNH2 (Q12809 whole entry): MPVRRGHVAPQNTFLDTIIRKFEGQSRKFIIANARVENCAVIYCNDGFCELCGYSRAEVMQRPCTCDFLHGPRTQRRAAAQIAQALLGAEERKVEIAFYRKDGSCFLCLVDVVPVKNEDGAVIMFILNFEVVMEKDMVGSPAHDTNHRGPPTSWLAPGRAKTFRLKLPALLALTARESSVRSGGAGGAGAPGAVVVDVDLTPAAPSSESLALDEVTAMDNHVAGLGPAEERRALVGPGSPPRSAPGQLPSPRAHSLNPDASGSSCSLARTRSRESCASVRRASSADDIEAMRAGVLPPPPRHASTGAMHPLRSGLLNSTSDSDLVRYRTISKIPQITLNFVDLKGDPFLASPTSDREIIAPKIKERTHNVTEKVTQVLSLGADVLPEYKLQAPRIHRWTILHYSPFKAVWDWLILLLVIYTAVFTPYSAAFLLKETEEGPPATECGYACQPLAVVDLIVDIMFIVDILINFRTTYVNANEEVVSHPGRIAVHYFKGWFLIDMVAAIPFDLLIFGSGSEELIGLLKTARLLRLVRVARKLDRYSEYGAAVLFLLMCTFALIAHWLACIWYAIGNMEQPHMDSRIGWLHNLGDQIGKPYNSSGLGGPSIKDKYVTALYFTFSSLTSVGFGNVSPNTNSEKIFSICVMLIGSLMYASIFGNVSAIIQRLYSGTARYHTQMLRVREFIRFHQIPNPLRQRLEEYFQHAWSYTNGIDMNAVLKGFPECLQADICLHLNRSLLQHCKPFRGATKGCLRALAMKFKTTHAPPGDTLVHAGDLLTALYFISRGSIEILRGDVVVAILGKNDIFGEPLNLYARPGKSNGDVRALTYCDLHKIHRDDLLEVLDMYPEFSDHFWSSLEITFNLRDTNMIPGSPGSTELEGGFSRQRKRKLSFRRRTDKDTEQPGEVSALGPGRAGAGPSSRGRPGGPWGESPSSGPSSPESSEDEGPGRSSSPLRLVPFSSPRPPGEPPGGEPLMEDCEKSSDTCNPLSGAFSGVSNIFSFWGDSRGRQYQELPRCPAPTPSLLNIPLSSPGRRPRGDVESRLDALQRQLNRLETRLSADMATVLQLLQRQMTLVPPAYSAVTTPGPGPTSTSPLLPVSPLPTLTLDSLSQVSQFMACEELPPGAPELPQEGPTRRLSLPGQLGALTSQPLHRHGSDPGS
# [4] = target: hERG (KCNH2) (Homo sapiens, UniProt Q12809); assay: Inhibition of human ERG expressed in HEK-293 cells assessed as K+-selective outward current at 3 uM at -80 mV holding potential after 5 mins by voltage patch-clamp method; type: cell-based, HEK293; conditions: HEK-293 cells expressing human ERG
# Chain of hERG (KCNH2) (Q12809 whole entry): as above
# [5] = system: Cavia porcellus; assay: Cardiotoxicity in anesthetized Hartley guinea pig assessed as prolongation of corrected QT interval up to cumulative dose of 10 mg/kg, iv by electrocardiographic analysis; type: toxicity, organism-based; parameters: dose 10 mg/kg, route intravenous; conditions: in vivo; method in brief: as §1
# [6] = Plasma concentration in Hartley guinea pig up to cumulative dose of 10 mg/kg, iv by LC-MS-MS analysis; type: ADME, organism-based, Cavia porcellus; parameters: dose 10 mg/kg, route intravenous; conditions: in vivo
# Method in brief: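 Plasma drug level was taken from the anesthetized guinea pig QTc study. Dosing was cumulative i.v. (0.1, 0.3, 1, 3, 10 mg/kg), each dose a 5 min infusion at 20 min intervals, up to 10 mg/kg.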
# [7] = AUC (last) in mouse at 10 mg/kg, po by LC-MS-MS analysis; type: ADME, organism-based; parameters: time 0 - last, dose 10 mg/kg, route oral; conditions: plasma
# [8] = Cmax in dog at 6.7 mg/kg, po by LC-MS-MS analysis; type: ADME, organism-based, Canis lupus familiaris; parameters: dose 6.7 mg/kg, route oral; conditions: in vivo
# Method in brief: (§2)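 Single oral dose of 6.7 mg/kg given to dogs as a suspension/solution in 0.5% methocel vehicle. AUC was taken to the last sampled time point.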
# [9] = system: Canis familiaris; assay: Toxicity in anesthetized dog assessed as effect on functional respiratory parameters up to 10 mg/kg, iv; type: organism-based, Canis lupus familiaris; parameters: dose 10 mg/kg, route intravenous; conditions: in vivo
# [10] = target: C-X-C chemokine receptor type 4 (Homo sapiens) (UniProt P61073); assay: Binding affinity against CXCR4 at 25 uM
# Chain of C-X-C chemokine receptor type 4 (Homo sapiens) (P61073 whole entry): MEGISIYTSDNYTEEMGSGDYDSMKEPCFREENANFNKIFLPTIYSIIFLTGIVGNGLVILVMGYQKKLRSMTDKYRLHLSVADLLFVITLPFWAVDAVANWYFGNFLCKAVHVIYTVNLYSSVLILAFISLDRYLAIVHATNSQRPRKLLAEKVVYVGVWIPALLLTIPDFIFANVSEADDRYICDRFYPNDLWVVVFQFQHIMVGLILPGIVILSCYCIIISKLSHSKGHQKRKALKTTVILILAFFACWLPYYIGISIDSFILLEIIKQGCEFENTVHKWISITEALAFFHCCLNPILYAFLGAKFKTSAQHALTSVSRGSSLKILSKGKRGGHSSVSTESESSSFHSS
# [11] = Cmax in monkey at 7.2 mg/kg, po by LC-MS-MS analysis; type: ADME, organism-based, Macaca mulatta; parameters: dose 7.2 mg/kg, route oral; conditions: rhesus monkey, in vivo
# [12] = target: T1, C-C chemokine receptor type 1 (Homo sapiens) (UniProt P32246); assay: Binding affinity against CCR1 at 25 uM
# T1 sequence (whole entry): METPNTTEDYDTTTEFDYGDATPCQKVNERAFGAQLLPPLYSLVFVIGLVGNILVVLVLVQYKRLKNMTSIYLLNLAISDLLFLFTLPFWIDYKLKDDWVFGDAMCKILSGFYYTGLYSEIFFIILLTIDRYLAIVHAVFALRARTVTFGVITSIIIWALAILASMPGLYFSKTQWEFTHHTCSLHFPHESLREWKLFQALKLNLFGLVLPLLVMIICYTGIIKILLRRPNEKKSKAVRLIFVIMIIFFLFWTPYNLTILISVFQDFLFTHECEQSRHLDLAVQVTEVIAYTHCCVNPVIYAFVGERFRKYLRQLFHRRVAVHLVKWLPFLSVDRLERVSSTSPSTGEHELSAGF
# [13] = target: C-C chemokine receptor type 5 (Homo sapiens) (UniProt P51681); assay: Binding affinity against CCR5 at 25 uM
# Chain of C-C chemokine receptor type 5 (Homo sapiens) (P51681 whole entry, looked up): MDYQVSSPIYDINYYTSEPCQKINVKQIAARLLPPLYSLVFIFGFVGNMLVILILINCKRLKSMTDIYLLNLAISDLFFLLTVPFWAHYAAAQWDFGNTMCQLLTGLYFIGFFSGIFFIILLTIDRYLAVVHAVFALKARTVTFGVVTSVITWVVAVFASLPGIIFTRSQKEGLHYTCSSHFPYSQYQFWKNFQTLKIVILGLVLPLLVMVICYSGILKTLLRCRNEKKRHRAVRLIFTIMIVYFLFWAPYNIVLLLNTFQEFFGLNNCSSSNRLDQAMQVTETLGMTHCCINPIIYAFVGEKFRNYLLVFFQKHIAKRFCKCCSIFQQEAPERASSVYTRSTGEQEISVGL
# [14] = AUC (last) in rat at 10 mg/kg, po by LC-MS-MS analysis; type: ADME, organism-based; parameters: time 0 - last, dose 10 mg/kg, route oral; conditions: plasma
# [15] = target: C-C chemokine receptor type 2 (Mus musculus, UniProt P51683); assay: Binding affinity to mouse CCR2
# Chain of C-C chemokine receptor type 2 (P51683 whole entry): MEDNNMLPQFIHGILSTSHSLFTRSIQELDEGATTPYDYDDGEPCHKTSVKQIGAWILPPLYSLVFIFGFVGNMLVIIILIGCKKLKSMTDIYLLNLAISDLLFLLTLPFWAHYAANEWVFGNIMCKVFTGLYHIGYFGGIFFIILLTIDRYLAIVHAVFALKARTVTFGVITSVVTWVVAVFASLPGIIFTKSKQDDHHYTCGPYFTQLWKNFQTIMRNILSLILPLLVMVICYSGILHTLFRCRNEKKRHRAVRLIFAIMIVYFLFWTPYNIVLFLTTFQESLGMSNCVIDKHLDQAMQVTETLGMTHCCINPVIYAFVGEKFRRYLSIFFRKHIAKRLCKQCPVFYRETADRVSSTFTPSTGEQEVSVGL
# [16] = target: T2, C-X-C chemokine receptor type 1 (Homo sapiens) (UniProt P25024); assay: Binding affinity against CXCR1 at 25 uM
# T2 sequence (whole entry): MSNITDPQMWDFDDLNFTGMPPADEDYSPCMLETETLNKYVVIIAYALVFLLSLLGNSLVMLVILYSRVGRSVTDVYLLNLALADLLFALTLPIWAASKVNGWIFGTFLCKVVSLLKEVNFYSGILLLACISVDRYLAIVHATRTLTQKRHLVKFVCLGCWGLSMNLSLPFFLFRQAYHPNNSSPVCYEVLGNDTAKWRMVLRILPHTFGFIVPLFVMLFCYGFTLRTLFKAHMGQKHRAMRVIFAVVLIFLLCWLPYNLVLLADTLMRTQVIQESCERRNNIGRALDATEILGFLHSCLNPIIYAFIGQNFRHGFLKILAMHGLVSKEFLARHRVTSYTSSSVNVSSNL
# [17] = Oral bioavailability in rat at 10 mg/kg by LC-MS-MS analysis; type: ADME, organism-based; conditions: in vivo
# [18] = Oral bioavailability in monkey at 7.2 mg/kg by LC-MS-MS analysis; type: ADME, organism-based, Macaca mulatta; conditions: rhesus monkey, in vivo
# [19] = Cmax in rat at 10 mg/kg, po by LC-MS-MS analysis; type: ADME, organism-based; parameters: dose 10 mg/kg, route oral; conditions: in vivo
# [20] = target: T3, CX3C chemokine receptor 1 (Homo sapiens) (UniProt P49238); assay: Binding affinity against CX3CR1 at 25 uM
# T3 sequence (whole entry): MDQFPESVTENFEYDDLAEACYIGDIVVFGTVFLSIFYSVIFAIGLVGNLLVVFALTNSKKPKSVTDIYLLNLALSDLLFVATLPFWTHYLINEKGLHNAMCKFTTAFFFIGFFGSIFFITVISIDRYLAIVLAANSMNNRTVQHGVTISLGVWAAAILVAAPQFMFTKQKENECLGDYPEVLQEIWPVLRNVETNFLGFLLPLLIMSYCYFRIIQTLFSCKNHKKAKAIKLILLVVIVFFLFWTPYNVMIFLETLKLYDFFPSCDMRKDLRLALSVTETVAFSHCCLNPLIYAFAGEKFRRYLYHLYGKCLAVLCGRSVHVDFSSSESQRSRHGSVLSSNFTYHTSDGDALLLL
# [21] = target: T4, C-C chemokine receptor type 3 (Homo sapiens) (UniProt P51677); assay: Binding affinity against CCR3 at 25 uM
# T4 sequence (whole entry): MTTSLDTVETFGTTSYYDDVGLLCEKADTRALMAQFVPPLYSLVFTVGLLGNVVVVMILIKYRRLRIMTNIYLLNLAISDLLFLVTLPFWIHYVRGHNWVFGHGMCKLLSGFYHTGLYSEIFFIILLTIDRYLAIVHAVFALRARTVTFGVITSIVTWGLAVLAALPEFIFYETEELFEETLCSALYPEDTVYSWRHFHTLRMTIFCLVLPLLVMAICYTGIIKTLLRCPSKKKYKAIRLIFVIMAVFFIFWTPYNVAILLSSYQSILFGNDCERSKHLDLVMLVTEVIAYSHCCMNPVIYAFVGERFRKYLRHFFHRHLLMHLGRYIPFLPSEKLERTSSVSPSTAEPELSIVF
# [22] = system: Canis familiaris; assay: Toxicity in anesthetized dog assessed as effect on electrophysiological parameters up to 10 mg/kg, iv; type: organism-based, Canis lupus familiaris; parameters: dose 10 mg/kg, route intravenous; conditions: in vivo
# [23] = target: T5, C-X-C chemokine receptor type 2 (Homo sapiens) (UniProt P25025); assay: Binding affinity against CXCR2 at 25 uM
# T5 sequence (whole entry): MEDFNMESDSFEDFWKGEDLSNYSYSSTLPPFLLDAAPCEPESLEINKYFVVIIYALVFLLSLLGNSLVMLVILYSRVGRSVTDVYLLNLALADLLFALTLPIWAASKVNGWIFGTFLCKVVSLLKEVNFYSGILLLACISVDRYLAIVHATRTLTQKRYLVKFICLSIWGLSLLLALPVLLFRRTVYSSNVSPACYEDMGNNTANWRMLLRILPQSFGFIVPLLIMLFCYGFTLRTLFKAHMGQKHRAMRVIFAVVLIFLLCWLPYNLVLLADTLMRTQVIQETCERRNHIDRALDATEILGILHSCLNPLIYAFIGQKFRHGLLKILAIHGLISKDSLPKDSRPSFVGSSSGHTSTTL
# [24] = system: Canis familiaris; assay: Toxicity in anesthetized dog assessed as effect on cardiohemodynamic parameters up to 10 mg/kg, iv; type: organism-based, Canis lupus familiaris; parameters: dose 10 mg/kg, route intravenous; conditions: in vivo
# [25] = Oral bioavailability in mouse at 10 mg/kg by LC-MS-MS analysis; type: ADME, organism-based; conditions: in vivo
# [26] = system: Canis familiaris; assay: Cardiotoxicity in anesthetized dog assessed as effect on ECG morphology up to 10 mg/kg, iv; type: toxicity, organism-based, Canis lupus familiaris; parameters: dose 10 mg/kg, route intravenous; conditions: in vivo
# [27] = Cmax in mouse at 10 mg/kg, po by LC-MS-MS analysis; type: ADME, organism-based; parameters: dose 10 mg/kg, route oral; conditions: in vivo
# [28] = target: T6, C-C chemokine receptor type 4 (Homo sapiens) (UniProt P51679); assay: Binding affinity against CCR4 at 25 uM
# T6 sequence (whole entry): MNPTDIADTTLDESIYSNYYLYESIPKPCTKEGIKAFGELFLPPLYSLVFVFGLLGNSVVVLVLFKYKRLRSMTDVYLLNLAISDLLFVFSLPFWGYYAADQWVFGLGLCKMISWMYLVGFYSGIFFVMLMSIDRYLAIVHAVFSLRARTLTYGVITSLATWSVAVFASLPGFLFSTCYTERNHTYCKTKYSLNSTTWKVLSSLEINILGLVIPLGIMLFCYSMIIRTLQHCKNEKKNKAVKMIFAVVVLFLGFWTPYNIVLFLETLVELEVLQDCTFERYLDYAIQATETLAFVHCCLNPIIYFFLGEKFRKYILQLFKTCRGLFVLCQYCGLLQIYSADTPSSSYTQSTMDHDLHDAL
# [29] = AUC (last) in monkey at 7.2 mg/kg, po by LC-MS-MS analysis; type: ADME, organism-based, Macaca mulatta; parameters: time 0 - last, dose 7.2 mg/kg, route oral; conditions: rhesus monkey, plasma
# [30] = system: Mus musculus; assay: Inhibition of thioglycollate-induced peritonitis in po dosed human CCR2 knock-in/murine CCR2 knockout mouse assessed as inhibition of leukocytes, monocytes/macrophages and T-lymphocytes influx in to peritoneal cavity administered as bid; type: functional
# [31] = Oral bioavailability in dog at 6.7 mg/kg by LC-MS-MS analysis; type: ADME, organism-based, Canis lupus familiaris; conditions: in vivo; method in brief: as §2
# [32] = system: Mus musculus; assay: Antiasthamatic activity in ovalbumin-sensitized mouse model assessed as inhibition of airway eosinophil infiltration at 10 mg/kg, po bid; type: functional
# [33] = AUC (last) in dog at 6.7 mg/kg, po by LC-MS-MS analysis; type: ADME, organism-based, Canis lupus familiaris; parameters: time 0 - last, dose 6.7 mg/kg, route oral; conditions: plasma; method in brief: as §2
compound,measurement,setting,value
Cc1ccc([C@]2(O)CC[C@H](N3CC(NC(=O)CNC(=O)c4cccc(C(F)(F)F)c4)C3)CC2)cn1,Activity,[1],13%
same,Activity,[2],Dose-dependent effect
COc1ccc([C@]2(O)CC[C@H](N3CC(NC(=O)CNC(=O)c4cccc(C(F)(F)F)c4)C3)CC2)cn1,Activity,[1],6%
same,Activity,[2],Dose-dependent effect
COc1ccc([C@]2(O)CC[C@H](N3CC(NC(=O)CNC(=O)c4cccc(C(F)(F)F)c4)C3)CC2)nc1,IC50,[3],25 µM
same,"inhibition at 5 min, 3 µM",[4],30%
Cc1cnc([C@]2(O)CC[C@H](N3CC(NC(=O)CNC(=O)c4cccc(C(F)(F)F)c4)C3)CC2)s1,Activity,[1],15%
CC(C)c1ncc([C@]2(O)CC[C@H](N3CC(NC(=O)CNC(=O)c4cccc(C(F)(F)F)c4)C3)CC2)s1,Activity,[5],Non-toxic
same,concentration,[6],10 µM
same,IC50,[3],> 50 µM
same,"inhibition at 5 min, 3 µM",[4],35%
CC(C)Oc1ncc([C@]2(O)CC[C@H](N3CC(NC(=O)CNC(=O)c4cccc(C(F)(F)F)c4)C3)CC2)s1,Activity,[5],Non-toxic
same,concentration,[6],3 µM
same,IC50,[3],28 µM
same,"inhibition at 5 min, 3 µM",[4],49%
CSc1ncc([C@]2(O)CC[C@H](N3CC(NC(=O)CNC(=O)c4cccc(C(F)(F)F)c4)C3)CC2)s1,IC50,[3],6 µM
same,"inhibition at 5 min, 3 µM",[4],77%
O=C(CNC(=O)c1cccc(C(F)(F)F)c1)NC1CN([C@H]2CC[C@@](O)(c3cncs3)CC2)C1 [JNJ-41443532],Activity,[5],Non-toxic
same,AUC(0-t),[7],204 ng·h/mL
same,Cmax,[8],1620 ng/mL
same,Activity,[9],Non-toxic
same,concentration,[6],26 µM
same,inhibition,[10],inactive
same,Cmax,[11],740 ng/mL
same,inhibition,[12],inactive
same,inhibition,[13],inactive
same,AUC(0-t),[14],416 ng·h/mL
same,Ki,[15],9.6 µM
same,inhibition,[16],inactive
same,bioavailability,[17],15.3%
same,bioavailability,[18],25.4%
same,Cmax,[19],100 ng/mL
same,inhibition,[20],inactive
same,inhibition,[21],inactive
same,Activity,[22],Non-toxic
same,inhibition,[23],inactive
same,Activity,[24],Non-toxic
same,bioavailability,[25],19%
same,Activity,[26],Non-toxic
same,Cmax,[27],74 ng/mL
same,inhibition,[28],inactive
same,AUC(0-t),[29],3060 ng·h/mL
same,ED50,[30],3 mg/kg
same,inhibition,[30],Dose-dependent effect
same,bioavailability,[31],70.2%
same,inhibition in vivo at 10 mg/kg,[32],89%
same,AUC(0-t),[33],5890 ng·h/mL
